# Results pooled from the literature.
# Each line is one published result; the experiments were not run side by side.
# CYP2C19: Cytochrome P450 2C19 (CYP2C19, Homo sapiens, UniProt P33261)
# UGT1A4: UDP-glucuronosyltransferase 1A4 (UGT1A4, Homo sapiens, UniProt P22310)
Compound,tested on,test,system,setting,measurement,result
C=CC(=O)N1CC2CC(n3nc(-c4ccc(C(=O)Nc5ccccn5)cc4)c4c(N)ncnc43)CC2C1 (stereo not shown),,,"male Wistar rat, plasma","oral, 10 mg/kg",Tmax,2 h
N=C(N)NCc1ccc(NC(=O)C23CCC(C(=O)Nc4ccc(C5=CCN(C(=N)N)CC5)cc4)(CC2)CC3)cc1,NIH3T3,"cell growth or viability, MTS",,24 h,CC50,439 µM
COC(=O)C1CCN(C(=O)c2ccc(SCc3cnc4nc(N)nc(N)c4n3)nc2)CC1,CYP2C19,"enzyme activity, inhibitor, luciferase",,10 µM,inhibition,-2.45%
N=C(N)NCc1ccc(NC(=O)c2ccc(C(=O)Nc3ccc(C4=CCN(C(=N)N)CC4)cc3)nc2)cc1,NIH3T3,"cell growth or viability, MTS",,24 h,CC50,> 117 µM
COC(=O)C1CCN(C(=O)c2ccc(N(CCO)Cc3cnc4nc(N)nc(N)c4n3)cc2)CC1,CYP2C19,"enzyme activity, inhibitor, luciferase",,10 µM,inhibition,-24.5%
COc1cc2c3c(n(CCCN4CCOCC4)c(=O)c2cc1OC)-c1cc2c(cc1C3=O)OCO2,,,"male beagle dog, plasma","intravenous, 10 mg/m², infusion",Cmax,106 ng/mL
N=C(N)N1CC=C(c2coc(C(=O)Nc3ccc(C4=CCN(C(=N)N)CC4)c(F)c3)c2)CC1,NIH3T3,"cell growth or viability, MTS",,24 h,CC50,68 µM
O=C(Nc1c2c(cc3c1CCC3)CCC2)NS(=O)(=O)/C=C/c1nccs1,CYP2C19,"enzyme activity, inhibitor","human, liver microsomes","10 µM, pH 7.4",inhibition,10.7%
C[C@H](O)c1cc(C(=O)N[C@@H](C)Cn2ccc(-c3ccc(C#N)c(Cl)c3)n2)n[nH]1,UGT1A4,"enzyme activity, inhibitor","human, liver microsomes",,IC50,> 100 µM
C[C@@H]1C[C@@H](c2ccc(Br)cc2)c2c(cc3ccccn23)C(=O)O1 (racemic),HFF-1,"cell growth or viability, resazurin",,72 h,CC50,> 100 µM
CN(CCC(=O)O)C(=O)c1ccc2c(c1)CC[C@@H]1[C@@H]2CC[C@]2(C)C(c3cncc(F)c3)=CC[C@@H]12,UGT1A4,"enzyme activity, inhibitor",,,IC50,> 30 µM
CCOC(=O)C1CCCN1C(=O)c1ccc(NCc2cnc3nc(N)nc(N)c3n2)cc1 (stereo not shown),CYP2C19,"enzyme activity, inhibitor, luciferase",,10 µM,inhibition,-16.2%
[11CH3]Oc1cccc(CCc2cc(O)c(=O)[nH]n2)c1,"ATP-dependent translocase ABCB1 (Abcb1a, Mus musculus, UniProt P21447)",,"mouse, brain",5 min,tracer uptake,0.43 %ID/g
